Screening results from PubChem.
Not all results are given here.
PGC1a acetyl up – compounds raising PGC1a acetylation signal, primary screen, PGC1a modulator project, cell-based, U2OS, AlphaScreen, signal-increasing mode; activation, % at 15.6 µM; 350,000 compounds, 0.21% hits; AID 651723, 2012; overnight;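 active = every replicate reaching activation of at least 50%, whatever the mean replicate activation; inconclusive = replicates that disagree or another doubt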;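 note: hits raise the AlphaScreen acetylation signal above neutral controls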
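System – flag-PGC1a/GCN5 U2OS cells · Quantity – 7000 U2OS cells per well · Signal – AlphaScreen proximity luminescence, anti-acetyl-lysine antibody · Schedule – overnight compound treatment, 37 °C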
G6PC hep suppr – suppressors of forskolin-stimulated G6PC mRNA, dose response, PGC-1a acetylation activator project, cell-based, hepatocytes, RT-qPCR, cherry-picked samples; G6PC suppression (normalized activity, % of positive control; higher = more suppression), % at 26 µM; shares compounds with PGC1a acetyl up; primary mouse hepatocytes; 240 tested, under 10 active;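 active = dose curves showing G6PC suppression whose half-maximal dose is at most twice the top valid dose; inconclusive = flat curves with moderate negative activity, or unreliable fits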;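 note: G6PC expression relative to GAPDH housekeeping gene as delta delta Ct; 0% = median of neutral control wells and 100% = median of positive control wells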
PCK1 hep suppr – suppression of PCK1 mRNA in primary hepatocytes, dose response, PGC-1a acetylation activator project, cell-based, primary mouse hepatocytes, RT-qPCR, cherry-pick | PCK1 expression decrease, unspecified at 26 µM | 230 tested, under 10 active | forskolin-stimulated | shares compounds with PGC1a acetyl up;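 active = compounds lowering PCK1 expression whose fitted half-maximal concentration is at most twice the top tested dose; inconclusive = flat fit with moderate opposite-direction effect, or poor fit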;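 note: values are delta delta Ct of PCK1 relative to GAPDH; higher delta delta Ct means lower PCK1 expression so positive values indicate hits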
PGC1a hep suppr – suppression of PGC-1a mRNA in primary hepatocytes, dose response, PGC-1a acetylation activator project, cell-based, primary mouse hepatocytes, RT-qPCR, cherry-pick. shares compounds with PGC1a acetyl up. PGC-1a mRNA qPCR, forskolin; top dose 26 µM. max activity (PGC-1a expression decrease), %. 240 tested, under 10 active. AID 743467, 2014;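 active = compound lowering PGC-1a expression with fitted half-maximal concentration at most twice its top tested dose; inconclusive = flat curve with moderate opposite-direction effect, or poor fit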;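 note: 0% = neutral control wells median and 100% = positive control wells median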
* = called active by the depositor; i = inactive; ? = inconclusive; [ ] = another dose, or the depositor's remark.

SMILES	PGC1a acetyl up	others
CCC1(CC)C(=O)C=CNC1=O	-56.1
CN1CCN(Cc2cc(C(C)(C)C)c(O)c(C(C)(C)C)c2)CC1	130.4*
COc1ccc(OC(=O)N(C)C[C@H]2OCc3ccccc3-c3c(n(C)c4ccccc34)C(=O)N([C@@H](C)CO)C[C@H]2C)cc1	61.8*	G6PC hep suppr=12.7;PCK1 hep suppr=48.3;PGC1a hep suppr=45.5
C[C@@H]1C[C@@H]([C@H](O)CC2CC(=O)NC(=O)C2)C(=O)[C@@H](C)C1	-72.7
COc1ccc(-n2c(O)c(C=NCCCn3ccnc3)c(=O)[nH]c2=O)cc1	68.3*
CC1=CC(=C2C(=O)NC(=S)NC2=O)C=C(C(F)(F)F)N1Cc1ccccc1	-87.5
C=C1C(=O)O[C@@H]2C[C@@H](C)[C@@H]3C=CC(=O)[C@@]3(C)[C@@H](O)[C@H]12	-47.0
O=C1NCN(c2ccccc2)C12CCN(C(c1cc3ccccc3o1)c1nnnn1C1CCCCC1)CC2 (configuration not stated)	83.6*
Cn1ncnc2c(=O)n(C)c(=O)nc1-2	-100.1
CC(=O)OC1(C)CC(C)C(=O)C(C(O)CC2CC(=O)NC(=O)C2)C1 (configuration not stated)	-92.7
C[C@H]1C[C@@H](C)C(=O)[C@@H]([C@H](O)CC2CC(=O)NC(=O)C2)C1	-68.3
CC1=NN(c2ccccc2)C(=O)/C1=C/c1c(O)[nH]c(=O)[nH]c1=O	-49.1
CCOc1ccc(-c2cc(C)[n+](CCc3ccc(OC)c(OC)c3)c(-c3ccc(OCC)cc3)c2)cc1	230.1*
CNC(=O)c1cccn(Cc2ccc(C(F)(F)F)cc2)c1=O	68.0*
CCn1cc(C(=O)N2CCOCC2)c2ccccc21	-59.0
COc1ccc(C(c2ccc(OC)cc2)C(Cl)(Cl)Cl)cc1	93.4*
C=C1C(=O)OC2CC3(C)OC3CCC(C)=CC(OC(C)=O)C12 (configuration not stated)	117.7*
CC1=C(C/C(C)=C/c2ccccc2)/C(=C/CO)[C@@H]2OC(=O)O[C@]2(C)C12CC2	-43.1
Cc1ccc(OC(=O)N(C)C[C@H]2OCc3ccccc3-c3c(n(C)c4ccccc34)C(=O)N([C@@H](C)CO)C[C@H]2C)cc1	82.2*	G6PC hep suppr=108.7[23.5 µM];PCK1 hep suppr=83.5[23.5 µM];PGC1a hep suppr=103.7
C[C@H]1CCC/C=C/[C@@H]2C[C@H](O)C[C@H]2[C@@H](O)/C=C/C(=O)O1	-37.3
c1ccc2c(N3CCNCC3)cccc2c1	-49.3
CCC1(OC(=O)CN)C(=O)OCc2c1cc1n(c2=O)Cc2cc3ccccc3nc2-1 (configuration not stated)	-42.8
COc1ccc(CC2NCC(O)C2OC(C)=O)cc1 (configuration not stated)	-92.1
C[C@@H]1O[C@@H](O[C@@H]2C=C3CCC4C(CC[C@]5(C)[C@@H](c6ccc(=O)oc6)CC[C@]45O)[C@@]3(C)CC2)[C@H](O)[C@H](O)[C@H]1O (some centres not stated)	-60.1
CC1=CC2OC3CC4OC(=O)C=CC=CC(C(C)O)OCC(O)C(C)CC(=O)OCC2(CC1O)C4(C)C31CO1 (configuration not stated)	-80.9
SMILES	PGC1a acetyl up	others
CCOc1ccccc1CNCCc1ccc2c(c1)OCO2	-40.1
CCN(CC)c1ccc(N=Cc2c(O)n(-c3ccc(OC)cc3)c(=O)[nH]c2=O)cc1	-46.0
COC(=O)C1C2c3ccccc3OC1(C)N=c1s/c(=C/c3cn(C)nc3C)c(=O)n12 (configuration not stated)	-46.4
C1=NCCc2c1[nH]c1ccccc21	155.7*
O=C1CN=C(c2ccccc2)c2cc([N+](=O)[O-])ccc2N1	-46.2
COCCCn1c(N)c(C(=O)Nc2ccccc2)c2nc3ccccc3nc21	51.3*
CCn1nc(-c2cccs2)nc2c(=O)n(C)c(=O)nc1-2	-40.3
CC(C)Oc1cccnc1N(C)C1CCN(Cc2ccccc2)CC1	-59.0
C=C1C(=O)O[C@@H]2C[C@@H](C)[C@H]3C=CC(=O)[C@]3(O)C[C@@H]12	79.2*
Oc1ccc2c3c1O[C@H]1[C@@H](O)CC[C@@]4(O)[C@@H](C2)N(CC2CCC2)CC[C@]314	-56.7
CN1C2CCC1/C(=C/c1ccccn1)C(=O)/C2=C\c1ccccn1	-77.7
COC(=O)C12OCC34C(CC5C(C)=C(O)C(=O)CC5(C)C3C(O)C1O)OC(=O)C(OC(=O)/C=C(\C)C(C)C)C24 (configuration not stated)	-86.2
CCc1ccc(N2C(=O)NC(=O)/C(=C\C=C\c3ccco3)C2=O)cc1	113.6*
C[C@H]1CCC/C=C/[C@@H]2C[C@H](O)C[C@H]2[C@H](O)/C=C/C(=O)O1	-68.7
Cc1ccc(N2C(=O)NC(=O)/C(=C/c3ccoc3)C2=O)cc1	-49.5
COc1ccc(-n2nnnc2C(CCc2ccccc2)N2CCC(n3c(=O)[nH]c4ccccc43)CC2)cc1 (configuration not stated)	-55.0
CC(=O)OC[C@]12CCC(C)=C[C@H]1O[C@@H]1[C@H](O)[C@@H](OC(C)=O)[C@@]2(C)[C@]12CO2	-85.5
CC(=O)OC(C)(C)/C=C/C(=O)C(C)(O)C1C(O)CC2(C)C3CC=C4C(CC(O)C(=O)C4(C)C)C3(C)C(=O)CC12C (configuration not stated)	-70.3
C[C@]12CC[C@H]3[C@@H](CC[C@]4(O)C[C@@H](O)CC[C@]34C=O)[C@@]1(O)CC[C@@H]2C1=CC(=O)OC1	-96.4
CC1OC(OC2CC(O)C3(CO)C4C(O)CC5(C)C(C6=CC(=O)OC6)CCC5(O)C4CCC3(O)C2)C(O)C(O)C1O (configuration not stated)	-80.6
CNCC(=O)c1ccc(O)c(O)c1	-54.7
CC(=O)c1c(C)n(C2CCCCC2)c2ccc(O)cc12	-55.3
NC1C2CN3CCN(C2)CC1(c1ccccc1)C3 (configuration not stated)	-51.7
CC1CC(C)CC(C)C(O)C(C#N)=CC=CCC(C2CCCC2C(=O)O)OC(=O)CC(O)C(C)C1 (configuration not stated)	-60.1
COc1ccc(C[C@H]2NC[C@H](O)[C@H]2OC(C)=O)cc1	-89.8
